From ChEMBL document CHEMBL1133693, “Peptide and peptide mimetic inhibitors of antigen presentation by HLA-DR class II MHC molecules. Design, structure-activity relationships, and X-ray crystal structures” (J Med Chem, 2000)
Each block holds one compound with its values, some of them ahead of it. Starred links: 1 amine or outer side, 2 acyl side, 3 side chain; linkers in the order of their positions; H or OH if unused. Non-standard residues stand in square brackets, D forms with d. Residues, ends and D or L forms follow the SMILES beside them. *: point of attachment. X11 = O=C([C@H](N[*:1])[C@H](O)[C@@H](O)[C@@H](O)CO)[*:2]; X3 = O=C([C@@H](N[*:1])[C@H](O)[C@H](O)[C@@H](O)CO)[*:2]; X10 = O=C([C@H](Cc1ccc2c(c1)OCO2)N[*:1])[*:2]; X4 = O=C([C@H](CC1CC2CCC1CC2)N[*:1])[*:2]; X5 = CC1CCC(C[C@@H](N[*:1])C(=O)[*:2])CC1; X6 = CC1CCC(C[C@H](N[*:1])C(=O)[*:2])CC1; Phe(3-F) = N[C@@H](Cc1cccc(F)c1)C(=O)O; Phe(3-I) = N[C@@H](Cc1cccc(I)c1)C(=O)O; NMeCha = CN[C@@H](CC1CCCCC1)C(=O)O; NMeR = CN[C@@H](CCCNC(=N)N)C(=O)O; Cha = N[C@@H](CC1CCCCC1)C(=O)O; NHCH(CH2OH)2 = OCC(CO)N*; NMeA = CN[C@@H](C)C(=O)O; NHCH2CH2OH = OCCN*

What was measured:
[1] = Mean relative potency is the ratio of potencies of 'Ac-(Cha)RAMASL-NH2' and compound, to inhibit MHC class II DRB1*0101
In short: (§1)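 Scintillation proximity competition assay. Test compounds competed against the radioligand, and bound counts were read by scintillation. Ac-(Cha)RAMASL-NH2 was run as standard competitor in every run. Potency is the ratio of standard IC50 to compound IC50.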

[2] = Mean relative potency is the ratio of potencies of 'Ac-(Cha)RAMASL-NH2' and compound, to inhibit MHC class II DRB1*0401; in short: as §1

SMILES: CSCC[C@H](NC(=O)[C@H](C)NC(=O)[C@H](CCCN=C(N)N)NC(=O)[C@H](Cc1cccc(F)c1)NC(C)=O)C(=O)N[C@@H](C)C(=O)N[C@@H](CO)C(=O)N[C@@H](CC(C)C)C(N)=O (Ac-[Phe(3-F)]RAMASL-NH2)
Mean relative potency [1]: 0.17
Mean relative potency [2]: 1.19

SMILES: CSCC[C@H](NC(=O)[C@H](C)NC(=O)[C@H](CCCN=C(N)N)NC(=O)[C@H](Cc1cccc(I)c1)NC(C)=O)C(=O)N[C@@H](C)C(=O)N[C@@H](CO)C(=O)N[C@@H](CC(C)C)C(N)=O (Ac-[Phe(3-I)]RAMASL-NH2)
Mean relative potency [1]: 0.61
Mean relative potency [2]: 1.56

SMILES: CSCC[C@H](NC(=O)[C@H](C)NC(=O)[C@H](CCCN=C(N)N)NC(=O)[C@H](CC1CC2CCC1CC2)NC(C)=O)C(=O)N[C@@H](C)C(=O)N[C@@H](CO)C(=O)N[C@@H](CC(C)C)C(N)=O (some centres undefined) (Ac-[X4]RAMASL-NH2)
Mean relative potency [1]: 0.68
Mean relative potency [2]: 1.22

SMILES: CSCC[C@H](NC(=O)[C@H](C)NC(=O)[C@H](CCCN=C(N)N)NC(=O)[C@@H](CC1CCC(C)CC1)NC(C)=O)C(=O)N[C@@H](C)C(=O)N[C@@H](CO)C(=O)N[C@@H](CC(C)C)C(N)=O (some centres undefined) (Ac-[X5]RAMASL-NH2)
Mean relative potency [1]: 1.17
Mean relative potency [2]: 0.93

SMILES: CSCC[C@H](NC(=O)[C@H](C)NC(=O)[C@H](CCCN=C(N)N)NC(=O)[C@H](Cc1ccc2c(c1)OCO2)NC(C)=O)C(=O)N[C@@H](C)C(=O)N[C@@H](CO)C(=O)N[C@@H](CC(C)C)C(N)=O (Ac-[X10]RAMASL-NH2)
Mean relative potency [1]: 1.31
Mean relative potency [2]: 1.65

SMILES: CSCC[C@H](NC(=O)[C@H](C)NC(=O)[C@H](CCCN=C(N)N)NC(=O)[C@H](CC1CC2CCC1C2)NC(C)=O)C(=O)N[C@@H](C)C(=O)N[C@@H](CO)C(=O)N[C@@H](CC(C)C)C(N)=O (stereo in doubt; 2)
Mean relative potency [1]: 0.52
Mean relative potency [2]: 1.71

SMILES: CSCC[C@H](NC(=O)[C@H](C)NC(=O)[C@H](CCCN=C(N)N)NC(=O)[C@H](CC1CC2CCC1C2)NC(C)=O)C(=O)N[C@@H](C)C(=O)N[C@@H](CO)C(=O)N[C@@H](CC(C)C)C(N)=O (stereo in doubt; 6)
Mean relative potency [1]: 0.96
Mean relative potency [2]: 0.92

Second part, the compound after the results:

Mean relative potency [1]: 0.33
Mean relative potency [2]: 1.04
SMILES: CSCC[C@H](NC(=O)[C@H](CCSC)NC(=O)[C@H](CCCN=C(N)N)NC(=O)[C@H](CC1CCCCC1)NC(C)=O)C(=O)N[C@@H](C)C(=O)NCCO (Ac-[Cha]RMMA-NHCH2CH2OH)

Mean relative potency [1]: 0.68
Mean relative potency [2]: 1.55
SMILES: CSCC[C@H](NC(=O)[C@H](CCSC)NC(=O)[C@H](CCCN=C(N)N)NC(=O)[C@H](CC1CCCCC1)NC(C)=O)C(=O)N[C@@H](C)C(=O)NC(CO)CO (Ac-[Cha]RMMA-{NHCH(CH2OH)2})

Mean relative potency [1]: 1.38
Mean relative potency [2]: 0.85
SMILES: CSCC[C@H](NC(=O)[C@H](CCSC)NC(=O)[C@H](CCCN=C(N)N)NC(=O)[C@H](CC1CCCCC1)NC(C)=O)C(=O)N[C@@H](C)C(=O)N[C@@H](CO)C(N)=O (Ac-[Cha]RMMAS-NH2)

Mean relative potency [1]: 1.05
Mean relative potency [2]: 0.88
SMILES: CSCC[C@H](NC(=O)[C@H](CCSC)NC(=O)[C@H](CCCN=C(N)N)NC(=O)[C@H](CC1CCCCC1)NC(C)=O)C(=O)N[C@@H](C)C(=O)N[C@@H](CO)C(=O)N[C@@H](CC(C)C)C(N)=O (Ac-[Cha]RMMASL-NH2)

Mean relative potency [1]: 0.12
Mean relative potency [2]: 0.16
SMILES: CSCC[C@H](NC(=O)[C@H](CCCN=C(N)N)NC(=O)[C@H](CC1CCCCC1)NC(C)=O)C(=O)N[C@@H](CCSC)C(=O)N[C@H](C=O)[C@H](O)[C@H](O)[C@@H](O)CO (Ac-[Cha]RMM[X3]-aldehyde)

Mean relative potency [1]: 0.5
Mean relative potency [2]: 0.81
SMILES: CSCC[C@H](NC(=O)[C@H](CCCN=C(N)N)NC(=O)[C@H](CC1CCCCC1)NC(C)=O)C(=O)N[C@@H](CCSC)C(=O)N[C@@H](C=O)[C@H](O)[C@@H](O)[C@@H](O)CO (Ac-[Cha]RMM[X11]-aldehyde)

Mean relative potency [1]: 1.02
Mean relative potency [2]: 0.56
SMILES: CSCC[C@H](NC(=O)[C@H](C)N(C)C(=O)[C@H](CCCN=C(N)N)NC(=O)[C@H](CC1CCCCC1)NC(C)=O)C(=O)N[C@@H](C)C(=O)N[C@@H](CO)C(=O)N[C@@H](CC(C)C)C(N)=O (Ac-[Cha]R[NMeA]MASL-NH2)

Mean relative potency [1]: 0.001
Mean relative potency [2]: 0.001
SMILES: CSCC[C@H](NC(=O)[C@H](C)NC(=O)[C@H](CCCN=C(N)N)N(C)C(=O)[C@H](CC1CCCCC1)NC(C)=O)C(=O)N[C@@H](C)C(=O)N[C@@H](CO)C(=O)N[C@@H](CC(C)C)C(N)=O (Ac-[Cha][NMeR]AMASL-NH2)

Mean relative potency [1]: 0.25
Mean relative potency [2]: 0.67
SMILES: CSCC[C@H](NC(=O)[C@H](C)NC(=O)[C@H](CCCN=C(N)N)NC(=O)[C@H](CC1CCCCC1)N(C)C(C)=O)C(=O)N[C@@H](C)C(=O)N[C@@H](CO)C(=O)N[C@@H](CC(C)C)C(N)=O (Ac-[NMeCha]RAMASL-NH2)

Mean relative potency [1]: 1.37
Mean relative potency [2]: 1.71
SMILES: CSCC[C@H](NC(=O)[C@H](C)NC(=O)[C@H](CCCN=C(N)N)NC(=O)[C@H](CC1CCC(C)CC1)NC(C)=O)C(=O)N[C@@H](C)C(=O)N[C@@H](CO)C(=O)N[C@@H](CC(C)C)C(N)=O (some centres undefined) (Ac-[X6]RAMASL-NH2)
